Experimental data reported in ChEMBL document CHEMBL1152342, “Thiazomycins, thiazolyl peptide antibiotics from Amycolatopsis fastidiosa” (2009).
Converted amounts (≈) assume the structure as drawn.

Experiments:
Assay type in all cases: functional
Staphylococcus aureus [1] = experiment: Antibacterial activity against macrolide, imipenem, methicillin-resistant Staphylococcus aureus MB5393 after 20 hrs by twofold serial broth dilution method; conditions: MB5393, 20 h
Summary of the method: (§1)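 MICs by NCCLS (now CLSI) twofold serial broth dilution. Cation-adjusted Mueller Hinton broth was the standard medium, with CAMHB + 2.5% lysed horse blood used for certain strains. Cultures were incubated at 37 °C for 20 h before reading.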

Staphylococcus aureus [2] = experiment: Antibacterial activity against methicillin-sensitive Staphylococcus aureus MB2865 after 20 hrs by twofold serial broth dilution method; conditions: MB2865, 20 h; summary of the method: as §1
Staphylococcus aureus [3] = experiment: Antibacterial activity against methicillin-sensitive Staphylococcus aureus MB2865 after 20 hrs by twofold serial broth dilution method in presence of 50% human serum; conditions: MB2865, 20 h; summary of the method: as §1
Staphylococcus aureus [4] = experiment: Antibacterial activity against macrolide-sensitive, Linezolid, methicillin-resistant Staphylococcus aureus CL5814 after 20 hrs by twofold serial broth dilution method; conditions: CL5814, 20 h; summary of the method: as §1
Staphylococcus aureus [5] = experiment: Antibacterial activity against macrolide, methicillin-resistant Staphylococcus aureus CL5705 after 20 hrs by twofold serial broth dilution method; conditions: CL5705, 20 h; summary of the method: as §1
Staphylococcus aureus [6] = experiment: Antibacterial activity against vancomycin-intermediate, macrolide, methicillin-resistant Staphylococcus aureus CL5706 after 20 hrs by twofold serial broth dilution method; conditions: CL5706, 20 h; summary of the method: as §1
[7] = tested on: Staphylococcus haemolyticus; experiment: Antibacterial activity against ampicillin-sensitive Staphylococcus haemolyticus CL8544 after 20 hrs by twofold serial broth dilution method; conditions: CL8544, 20 h; summary of the method: as §1
[8] = tested on: Staphylococcus epidermidis; experiment: Antibacterial activity against Staphylococcus epidermidis CL8040 after 20 hrs by twofold serial broth dilution method; conditions: CL8040, 20 h; summary of the method: as §1
Enterococcus faecalis [9] = experiment: Antibacterial activity against vancomycin-sensitive Enterococcus faecalis CL8516 after 20 hrs by twofold serial broth dilution method; conditions: CL8516, 20 h; summary of the method: as §1
Enterococcus faecalis [10] = experiment: Antibacterial activity against vancomycin, macrolide-resistant, linezolid-sensitive Enterococcus faecalis CL5246 after 20 hrs by twofold serial broth dilution method; conditions: CL5246, 20 h; summary of the method: as §1
Enterococcus faecium [11] = experiment: Antibacterial activity against vancomycin, linezolid-resistant Enterococcus faecium CL5791 after 20 hrs by twofold serial broth dilution method; conditions: CL5791, 20 h; summary of the method: as §1
Enterococcus faecium [12] = experiment: Antibacterial activity against vancomycin, linezolid-resistant Enterococcus faecium CL5791 after 20 hrs by twofold serial broth dilution method in presence of 50% human serum; conditions: CL5791, 20 h; summary of the method: as §1
Streptococcus pneumoniae [13] = experiment: Antibacterial activity against penicillin-sensitive Streptococcus pneumoniae CL8002 after 20 hrs by twofold serial broth dilution method; conditions: CL8002, 20 h; summary of the method: as §1
Streptococcus pneumoniae [14] = experiment: Antibacterial activity against penicillin-resistant Streptococcus pneumoniae CL5771 after 20 hrs by twofold serial broth dilution method; conditions: CL5771, 20 h; summary of the method: as §1
Streptococcus pyogenes = experiment: Antibacterial activity against Streptococcus pyogenes CL10440 after 20 hrs by twofold serial broth dilution method; conditions: CL10440, 20 h; summary of the method: as §1
Candida albicans = experiment: Antifungal activity against Candida albicans MY1055 after 20 hrs by twofold serial broth dilution method; conditions: MY1055, 20 h

Row | SMILES | MIC (Staphylococcus aureus [1]) | MIC (Staphylococcus aureus [2]) | MIC (Staphylococcus aureus [3]) | MIC (Staphylococcus aureus [4]) | MIC (Staphylococcus aureus [5]) | MIC (Staphylococcus aureus [6]) | MIC [7] | MIC [8] | MIC (Enterococcus faecalis [9]) | MIC (Enterococcus faecalis [10]) | MIC (Enterococcus faecium [11]) | MIC (Enterococcus faecium [12]) | MIC (Streptococcus pneumoniae [13]) | MIC (Streptococcus pneumoniae [14]) | MIC (Streptococcus pyogenes) | MIC (Candida albicans)
1 | CC[C@H]1OC(=O)[C@H](C)[C@@H](O[C@H]2C[C@@](C)(OC)[C@@H](O)[C@H](C)O2)[C@H](C)[C@@H](O[C@@H]2O[C@H](C)C[C@H](N(C)C)[C@H]2O)[C@](C)(O)C[C@@H](C)C(=O)[C@H](C)[C@@H](O)[C@]1(C)O [ERYTHROMYCIN] | > 32 µg/mL | 0.1 µg/mL (≈ 0.136 µM) | 0.1 µg/mL | 1 µg/mL (≈ 1.36 µM) | > 32 µg/mL | > 32 µg/mL | 1 µg/mL (≈ 1.36 µM) | 0.25 µg/mL (≈ 0.341 µM) | 1 µg/mL (≈ 1.36 µM) | 32 µg/mL (≈ 43.6 µM) | > 32 µg/mL | > 32 µg/mL | 2 µg/mL (≈ 2.73 µM) | 2 µg/mL (≈ 2.73 µM) | ≤ 0.03 µg/mL | > 32 µg/mL
2 | CC(=O)NC[C@H]1CN(c2ccc(N3CCOCC3)c(F)c2)C(=O)O1 [LINEZOLID] | – | – | – | > 32 µg/mL | – | – | 2 µg/mL (≈ 5.93 µM) | 1 µg/mL (≈ 2.96 µM) | – | – | 32 µg/mL (≈ 94.9 µM) | > 32 µg/mL | – | – | 0.5 µg/mL (≈ 1.48 µM) | > 32 µg/mL
3 | C=C(NC(=O)c1csc(-c2nc3c(cc2O)-c2nc(cs2)C(=O)N[C@@H]([C@@H](C)O)C(=O)N/C(=C(\C)OC)c2nc(cs2)C(=O)N[C@@H]2c4nc(cs4)C(=O)N[C@@H](COC(=O)c4[nH]c5cccc6c5c4CO[C@@H]2[C@H](OC)C(=O)OC6)c2nc-3cs2)n1)C(N)=O [THIAZOMYCIN B] | 0.02 µg/mL (≈ 0.0158 µM) | 0.02 µg/mL (≈ 0.0158 µM) | 0.25 µg/mL | 0.02 µg/mL (≈ 0.0158 µM) | 0.03 µg/mL (≈ 0.0237 µM) | 0.03 µg/mL (≈ 0.0237 µM) | 0.03 µg/mL (≈ 0.0237 µM) | 0.03 µg/mL (≈ 0.0237 µM) | 0.1 µg/mL (≈ 0.0791 µM) | 0.06 µg/mL (≈ 0.0475 µM) | 0.004 µg/mL (≈ 0.00316 µM) | 0.1 µg/mL | 0.008 µg/mL (≈ 0.00633 µM) | 0.004 µg/mL (≈ 0.00316 µM) | 0.004 µg/mL (≈ 0.00316 µM) | > 32 µg/mL
4 | CO/C(C)=C1/NC(=O)[C@H]([C@@H](C)O)NC(=O)c2csc(n2)-c2cc(O)c(-c3nc(C(N)=O)cs3)nc2-c2csc(n2)[C@@H]2COC(=O)c3[nH]c4cccc5c4c3CO[C@H]([C@H](O[C@H]3C[C@](C)(O)[C@H](N(C)C)[C@H](C)O3)C(=O)OC5)[C@H](NC(=O)c3csc1n3)c1nc(cs1)C(=O)N2 [THIAZOMYCIN C] | 0.05 µg/mL (≈ 0.037 µM) | 0.05 µg/mL (≈ 0.037 µM) | 0.1 µg/mL | 0.03 µg/mL (≈ 0.0222 µM) | 0.1 µg/mL (≈ 0.0739 µM) | 0.1 µg/mL (≈ 0.0739 µM) | 0.1 µg/mL (≈ 0.0739 µM) | 0.1 µg/mL (≈ 0.0739 µM) | > 0.1 µg/mL | 0.1 µg/mL (≈ 0.0739 µM) | 0.1 µg/mL (≈ 0.0739 µM) | 0.1 µg/mL | 0.01 µg/mL (≈ 0.00739 µM) | 0.006 µg/mL (≈ 0.00444 µM) | 0.006 µg/mL (≈ 0.00444 µM) | > 32 µg/mL
5 | C=C(NC(=O)c1csc(-c2nc3c(cc2O)-c2nc(cs2)C(=O)N[C@@H]([C@@H](C)O)C(=O)N/C(=C(\C)OC)c2nc(cs2)C(=O)N[C@@H]2c4nc(cs4)C(=O)N[C@@H](COC(=O)c4[nH]c5cccc6c5c4CO[C@@H]2[C@H](O[C@H]2C[C@](C)(O)[C@@H](O)[C@H](C)O2)C(=O)OC6)c2nc-3cs2)n1)C(N)=O [THIAZOMYCIN D] | 0.031 µg/mL (≈ 0.0222 µM) | 0.03 µg/mL (≈ 0.0215 µM) | 1 µg/mL | 0.06 µg/mL (≈ 0.043 µM) | 0.1 µg/mL (≈ 0.0717 µM) | 0.1 µg/mL (≈ 0.0717 µM) | 0.06 µg/mL (≈ 0.043 µM) | 0.03 µg/mL (≈ 0.0215 µM) | 0.1 µg/mL (≈ 0.0717 µM) | 0.1 µg/mL (≈ 0.0717 µM) | 0.1 µg/mL (≈ 0.0717 µM) | 1 µg/mL | 0.1 µg/mL (≈ 0.0717 µM) | 0.03 µg/mL (≈ 0.0215 µM) | 0.02 µg/mL (≈ 0.0143 µM) | > 32 µg/mL
6 | C=C(NC(=O)c1csc(-c2nc3c(cc2O)-c2nc(cs2)C(=O)N[C@@H]([C@@H](C)O)C(=O)N/C(=C(\C)OC)c2nc(cs2)C(=O)N[C@@H]([C@H](O)[C@H](O[C@H]2C[C@](C)(O)[C@H](N(C)C)[C@H](C)O2)C(=O)O)c2nc(cs2)C(=O)N[C@@H](CO)c2nc-3cs2)n1)C(N)=O [THIAZOMYCIN E1] | – | 100 µg/mL (≈ 79.7 µM) | – | – | – | – | – | – | > 200 µg/mL | – | – | – | 200 µg/mL (≈ 159 µM) | – | – | –
7 | C=C(NC(=O)c1csc(-c2nc3c(cc2O)-c2nc(cs2)C(=O)N[C@@H]([C@@H](C)O)C(=O)N/C(=C(\C)OC)c2nc(cs2)C(=O)N[C@@H]([C@H](O)[C@H](O)C(=O)O)c2nc(cs2)C(=O)N[C@@H](CO)c2nc-3cs2)n1)C(N)=O [THIAZOMYCIN E2] | – | > 200 µg/mL | – | – | – | – | – | – | > 200 µg/mL | – | – | – | > 200 µg/mL | – | – | –
8 | CO/C(C)=C1/NC(=O)[C@H]([C@@H](C)O)NC(=O)c2csc(n2)-c2cc(O)c(-c3nc(C(N)=O)cs3)nc2-c2csc(n2)[C@H](CO)NC(=O)c2csc(n2)[C@H]([C@H](O)[C@H](O)C(=O)O)NC(=O)c2csc1n2 [THIAZOMYCIN E3] | – | > 200 µg/mL | – | – | – | – | – | – | 200 µg/mL (≈ 197 µM) | – | – | – | 200 µg/mL (≈ 197 µM) | – | – | –
9 | C=C(NC(=O)c1csc(-c2nc3c(cc2O)-c2nc(cs2)C(=O)N[C@@H]([C@@H](C)O)C(=O)N/C(=C(\C)OC)c2nc(cs2)C(=O)N[C@@H]2c4nc(cs4)C(=O)N[C@@H](COC(=O)c4c5c6c(cccc6n4O)COC(=O)[C@@H](O[C@H]4C[C@]6(C)OCN(C)[C@@H]6[C@H](C)O4)[C@H]2OC5)c2nc-3cs2)n1)C(N)=O [THIAZOMYCIN] | 0.003 µg/mL (≈ 0.00209 µM) | 0.006 µg/mL (≈ 0.00418 µM) | 0.05 µg/mL | 0.01 µg/mL (≈ 0.00697 µM) | 0.01 µg/mL (≈ 0.00697 µM) | 0.01 µg/mL (≈ 0.00697 µM) | 0.02 µg/mL (≈ 0.0139 µM) | 0.03 µg/mL (≈ 0.0209 µM) | 0.02 µg/mL (≈ 0.0139 µM) | 0.01 µg/mL (≈ 0.00697 µM) | 0.002 µg/mL (≈ 0.00139 µM) | 0.01 µg/mL | 0.003 µg/mL (≈ 0.00209 µM) | 0.003 µg/mL (≈ 0.00209 µM) | 0.002 µg/mL (≈ 0.00139 µM) | > 32 µg/mL
